Laboratory results taken from article PMC6645473 (ACS Omega, 2018).
Entries after “also recorded” stand apart in the source; their conditions may differ. Where no end group is shown, it is not given here. [ ]: non-standard residue; d: D form. Nle = CCCC[C@H](N)C(=O)O; Nva = CCC[C@H](N)C(=O)O; Aib = CC(C)(N)C(=O)O

Tests used:
[1] = test system: Aβ1–42 toxicity in PC-12 cells; test: MTT cell viability assay, Aβ1–42 co-incubated with tetrapeptides; format: cell-based; conditions: calculated from OD570 of MTT assay in PC-12 cells
Summary of the method: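 PC-12 cells were grown in F-12K with 5% FBS and 10% horse serum and used at 70% confluence. For the assay, medium was switched to F-12K with 10% FBS, and cells were seeded at 17 000/well overnight. Monomerized Aβ1–42 was added with test peptide (DMSO stock diluted in PBS; 1:1, 1:5, 1:10) for 6 h. MTT was then added for 4 h, followed by DMSO solubilization and OD570. Inhibition % = 100×(OD peptide+Aβ − OD Aβ)/(OD control − OD Aβ).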

Aβ1–42 [2] = biological target: T1, Aβ1–42 (Homo sapiens, UniProt P05067); test: Circular dichroism secondary structure analysis of Aβ1–42; format: biochemical; conditions: CD, Aβ1–42/peptide 1:5, 12 h, 37 °C
T1 sequence (P05067 672-713): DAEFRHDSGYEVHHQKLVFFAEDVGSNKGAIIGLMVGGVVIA
Summary of the method: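 Aβ1–42 (NaOH stock diluted to 20 μM in sodium phosphate buffer) mixed 1:5 with test peptide (TFE stock diluted to 100 μM), 12 h at 37 °C. Spectra taken at 0 and 12 h, 190–260 nm, 37 °C, 1 mm cell, 50 nm/min, 2 nm bandwidth, averaging 3 scans. Buffer blank and inhibitor-alone spectra subtracted, then deconvolution into secondary-structure percentages.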

[3] = Electron microscopy of tetrapeptides incubated alone; format: physicochemical; conditions: HRTEM and STEM, peptide alone in SPB pH 7.4, 37 °C, 72 h
Summary of the method: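 Test peptide stock (5 mM in DMSO) diluted to 250 μM in 10 mM SPB, pH 7.4, and incubated alone at 37 °C for 72 h. A droplet is fixed on carbon-coated copper grids with 0.5% glutaraldehyde, washed with ultrapure water and negatively stained with 2% uranyl acetate. Grids are imaged by HRTEM/STEM at 120 keV.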

Aβ1–42 [4] = biological target: T1, Aβ1–42; test: Electron microscopy; conditions: HRTEM and STEM, Aβ1–42/test peptide 1:5, 37 °C, 72 h
Summary of the method: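 HFIP-treated Aβ1–42 (50 μM in 10 mM sodium phosphate buffer, pH 7.4) mixed in equal volumes with test or control tetrapeptide (250 μM, from DMSO stock) to give 1:5, then held 72 h at 37 °C. Peptides alone were imaged too. Samples were fixed on carbon-coated copper grids with 0.5% glutaraldehyde, washed in water, negatively stained with 2% uranyl acetate and imaged at 120 keV.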

Aβ1–42 [5] = biological target: T1, Aβ1–42; test: ThT fluorescence assay of Aβ1–42 aggregation; format: biochemical; conditions: Aβ1–42 2 μM + peptide 20 μM (1:10), Aβ1–42 alone = 100%, n = 3
Summary of the method: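 Aβ1–42 (2 μM) was incubated with test peptide at 1:10 in wells containing ThT (2.5 μM, glycine-NaOH pH 8.5), at 37 °C with shaking at 200 rpm. Fluorescence (ex 445/em 485 nm) was read at intervals over 7 days. Blank was subtracted, and RFU was normalized to the Aβ1–42-alone rise over ThT alone (100%). Triplicates were averaged.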

[6] = test system: Aβ1–40 toxicity for PC-12 cells; test: MTT cell viability assay with Aβ1–40; format: cell-based; conditions: data not shown

Row | Substance | inhibition (%) of Aβ1–42 (2 μM) ([1]; test peptide 2 μM) [%] | inhibition (%) of Aβ1–42 (2 μM) ([1]; test peptide 10 μM) [%] | inhibition (%) of Aβ1–42 (2 μM) ([1]; test peptide 20 μM) [%] | further results
1 | Pro-Pro-Ile-Ala [compound 25] | 14.0 | 39.0 | 90.0 | 
2 | Val-Val-Phe-Ala [compound 36] | 0 | 0 | 0 | 
3 | VV[Aib]A [compound 34] | 1.0 | 0 | 11.0 | 
4 | [dA]VIA [compound 3] | 0 | 0 | 0 | 
5 | VV[dA]A [compound 27] | 0 | 0 | 11.0 | 
6 | V[Aib]IA [compound 20] | 0 | 22.0 |  | random coil form of Aβ1–42 co-incubated with inhibitor (Aβ1–42 [2]; Aβ1–42 alone at 12 h 42.3%): 58.5%; β-sheet conformation of Aβ1–42 co-incubated with inhibitor (Aβ1–42 [2]; Aβ1–42 alone at 12 h 47.1%): 14.2%; self-aggregation of peptide incubated alone [3]: did not exhibit any self-aggregation; morphology of Aβ1–42 aggregates upon co-incubation (Aβ1–42 [4]): no such aggregates were formed; RFU, time-dependent ThT study (Aβ1–42 [5]; at 24 h): 6%; RFU, time-dependent ThT study (Aβ1–42 [5]; at 3 days): 4%; RFU, time-dependent ThT study (Aβ1–42 [5]; at 5 days): 10.9%; RFU, time-dependent ThT study (Aβ1–42 [5]; at 7 days): 11.4%; inhibition of Aβ1–40 toxicity [6]: did not show inhibition; also recorded: lack of activity
7 | V[dL]IA [compound 14] | 5.0 | 0 | 1.0 | 
8 | Leu-Val-Ile-Ala [compound 5] | 0 | 0 | 0 | 
9 | Ile-Val-Ile-Ala [compound 7] | 0 | 3.0 | 2.0 | 
10 | VV[Nle]A [compound 38] | 0 | 0 | 0 | 
11 | [Nva]VIA [compound 11] | 0 | 0 | 0 | 
12 | VV[dI]A [compound 26] | 0 | 0 | 0 | 
13 | [dL]VIA [compound 4] | 0 | 0 | 2.0 | 
14 | VVI[dA] [compound 39] | 0 |  | 4.0 | 
15 | VV[Nva]A [compound 37] | 0 | 0 | 1.0 | 
16 | Val-Val-Ile-Leu [compound 41] | 0 | 0 | 0 | 
17 | Val-Val-Ile-Val [compound 40] | 4.0 | 13.0 | 9.0 | 
18 | Val-Val-Leu-Ala [compound 29] | 10.0 | 0 | 0 | 
19 | V[dF]IA [compound 21] | 0 | 5.0 | 0 | 
20 | Val-Val-Ile-Phe [compound 44] | 0 | 0 | 0 | 
21 | V[dV]IA [compound 12] | 0 | 0 | 0 | 

Row | Substance | inhibition (%) of Aβ1–42 (2 μM) ([1]; test peptide 2 μM) [%] | inhibition (%) of Aβ1–42 (2 μM) ([1]; test peptide 10 μM) [%] | inhibition (%) of Aβ1–42 (2 μM) ([1]; test peptide 20 μM) [%] | further results
22 | [dI]VIA [compound 6] | 0 | 0 | 0 | 
23 | Val-Ile-Ile-Ala [compound 17] | 0 | 0 | 0 | 
24 | V[dA]IA [compound 13] | 0 | 0 | 0 | 
25 | Val-Val-Pro-Ala [compound 33] | 0 | 0 | 3.0 | 
26 | Val-Val-Ile-Ala [compound 1, reference compound] | 8.0 | 30.0 |  | 
27 | VV[dV]A [compound 30] | 0 | 0 | 0 | 
28 | Val-Val-Ile-Ile [compound 42] | 24.0 | 27.0 | 29.0 | 
29 | [Aib][Aib]IA [compound 24] | 13.0 | 18.0 | 73.0 | 
30 | Val-Pro-Ile-Ala [compound 19] | 16.0 | 17.0 | 24.0 | 
31 | V[dI]IA [compound 16] | 20.0 | 20.0 | 27.0 | 
32 | Pro-Val-Ile-Ala [compound 9] | 0 | 0 | 0 | 
33 | V[dP]IA [compound 18] | 7.0 | 20.0 | 64.0 | 
34 | VV[dF]A [compound 35] | 4.0 | 10.0 | 9.0 | 
35 | Val-Leu-Ile-Ala [compound 15] | 0 | 0 | 13.0 | 
36 | [Aib]VIA [compound 10] | 1.0 | 9.0 | 13.0 | 
37 | [dP]VIA [compound 8] | 5.0 | 9.0 | 4.0 | 
38 | VVI[dF] [compound 43] | 0 | 0 | 4.0 | self-aggregation of peptide incubated alone [3]: large clusters of amorphous aggregates; morphology of Aβ1–42 aggregates upon co-incubation (Aβ1–42 [4]): small truncated aggregates were found in bunches
39 | VV[dP]A [compound 32] | 27.0 | 26.0 | 21.0 | 
40 | VV[dL]A [compound 28] | 0 | 2.0 | 10.0 | 
41 | Val-Val-Val-Ala [compound 31] | 0 | 0 | 3.0 | 
